Results published in ChEMBL document CHEMBL1146090, “Similarity based virtual screening: a tool for targeted library design” (J Med Chem, 2006).

Tests used:
[1] = test system: Chlamydia pneumoniae; test: Antibacterial activity against Chlamydia pneumoniae in HL cells at 1 uM; type: functional
Procedure, shortened: (§1)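 HL host cells (RPMI 1640, 10% FBS, 2 mM L-glutamine, 37 °C, 5% CO2) seeded 5×10^4/well; after 24 h, confluent monolayers inoculated by centrifugation (550 × g, 60 min) with C. pneumoniae Kajaani 7 EBs, 4×10^5 IFU/mL. Agent added in antibiotic-free medium plus 0.5 μg/mL cycloheximide; 72 h, 37 °C. Methanol-fixed; europium-labelled genus-specific antibody, time-resolved fluorometry. Two experiments on different days, six replicates each, averaged.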

[2] = Viability of HL cells at 50 uM; type: cell-based; settings: human, read-out: Activity
Procedure, shortened: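 Viable HL cells counted through intracellular LDH after 3 days exposure to 50 μM agent. Medium removed, cells washed twice and lysed, then LDH measured with the same kit. Percentage derived against LDH from unexposed cultures. Mean of four replicates, single experiment.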

[3] = test system: Chlamydia pneumoniae; test: Antibacterial activity against Chlamydia pneumoniae in HL cells at 5 uM; type: functional; procedure, shortened: as §1
[4] = test system: Chlamydia pneumoniae; test: Antibacterial activity against Chlamydia pneumoniae in HL cells at 50 uM; type: functional; procedure, shortened: as §1
[5] = test system: Chlamydia pneumoniae; test: Antibacterial activity against Chlamydia pneumoniae in HL cells at 70 uM; type: functional; procedure, shortened: as §1
[6] = test system: HL; test: Cytotoxicity against HL cells at 50 uM; type: functional

N=C(NOC(=O)Nc1cccc(Cl)c1)c1ccc2nonc2c1 showed an inhibition at 1 µM [1] of 0%, a viability at 50 µM [2] of 99.3% and an inhibition at 5 µM [3] of 6.8%. For the same molecule, the inhibition at 50 µM [4] was 85.5%, the inhibition at 70 µM [5] was 99.3% and the cytotoxicity [6] was 1.1%.

O=C(Nc1cccc(-c2nc3ccccc3[nH]2)c1)c1ccccc1 gave an inhibition at 1 µM [1] of 14.6%, a viability at 50 µM [2] of 95.5% and an inhibition at 5 µM [3] of 19.7%. The inhibition at 50 µM [4] was 69.6%, the inhibition at 70 µM [5] was 69.1% and the cytotoxicity [6] was 1.2%.

N=C(NOC(=O)Nc1ccccc1)c1ccc2nonc2c1 gave an inhibition at 1 µM [1] of 0%, a viability at 50 µM [2] of 100% and an inhibition at 5 µM [3] of 0.2%. The inhibition at 50 µM [4] was 56.1%, the inhibition at 70 µM [5] was 72.5% and the cytotoxicity [6] was 0%.

Molecule c1ccc(-c2cc3ncnc(NCc4ccc5c(c4)OCO5)c3s2)cc1 has an inhibition at 1 µM [1] of 2.1%, a viability at 50 µM [2] of 98.2% and an inhibition at 5 µM [3] of 58.8%. For the same molecule, the inhibition at 50 µM [4] was 68.6%, the inhibition at 70 µM [5] was 71.2% and the cytotoxicity [6] was 0.4%.

Nc1nc(Nc2ccccc2)nc(Nc2ccccc2)n1 showed an inhibition at 1 µM [1] of 0%, a viability at 50 µM [2] of 83.4% and an inhibition at 5 µM [3] of 0%. For the same molecule, the inhibition at 50 µM [4] was 72.8%, the inhibition at 70 µM [5] was 100% and the cytotoxicity [6] was 3.7%.

For Nc1nc(Nc2ccc(Cl)cc2)nc(-c2cc(Cl)ccc2O)n1, the inhibition at 1 µM [1] was 0%, the viability at 50 µM [2] was 95% and the inhibition at 5 µM [3] was 76%. For the same molecule, the inhibition at 50 µM [4] was 79.8%, the inhibition at 70 µM [5] was 83.9% and the cytotoxicity [6] was 1.4%.

O=C(Nc1ccc2c(c1)OCCO2)c1cccc(COc2cc(Cl)ccc2Cl)c1 showed an inhibition at 1 µM [1] of 0%, a viability at 50 µM [2] of 86.2% and an inhibition at 5 µM [3] of 15.3%. The inhibition at 50 µM [4] was 81.8%, the inhibition at 70 µM [5] was 93.6% and the cytotoxicity [6] was 2.3%.

For O=C(Nc1cccc(-c2nc3ccccc3[nH]2)c1)c1cccs1, the inhibition at 1 µM [1] was 39.5%, the viability at 50 µM [2] was 98% and the inhibition at 5 µM [3] was 41.2%. It also gave an inhibition at 50 µM [4] of 90.5%, an inhibition at 70 µM [5] of 92.6% and a cytotoxicity [6] of 1.2%.
